Blank lines part the entries; values can stand above or below the molecule they belong to.
Key:
[1] = system: Primary human retinal microvascular endothelial cells (ACBRI-181); experiment: DMOG chemical hypoxia model; type: cell-based; details: DHA 50μM, AICAR 0.5mM; DMOG 400 μM 24h
Procedure, shortened: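 Primary human retinal microvascular endothelial cells (passage 6–8) grown in endothelial growth medium with 10% FBS. At 70% confluence, exposed 24 h to DMOG 400 μM with or without AICAR 0.5 mM or DHA 50 μM. HIF-1α, HIF-2α, VEGF, ZO-1 and vimentin assessed by immunofluorescence, plus a cell migration assay. AMPK activity by western blot.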

Arrb2+/+ beta cells = experiment: F-actin depolymerisation, phalloidin staining; type: cell-based, mouse; details: 1μmol/l
Procedure, shortened: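 F-actin depolymerisation assessed by Alexa Fluor 488-conjugated phalloidin staining. FAK phosphorylation assessed by immunofluorescence.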

C2C12 murine myotubes = experiment: ATPγS glucose uptake; type: cell-based; details: 100 μM
adiponectin receptor = experiment: HFD-fed DBA/2J mice with AdipoRon, 9 weeks; type: in vivo, mouse; details: HFD supplemented with AdipoRon
[2] = i.v. beta-hydroxybutyrate infusion crossover study, T2D; type: in vivo, human
CREDENCE trial = type: in vivo, human
[3] = system: patients with type 2 diabetes and CKD; experiment: CREDENCE acute eGFR decline; type: in vivo, human; details: week 3
[4] = 6 weeks
Notch pathway = experiment: PHA-activated co-cultures of obASCs and MNCs; type: cell-based, human; details: PHA-activated obASC/MNC co-cultures
Procedure, shortened: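 Human obese adipose-derived stem cells were co-cultured with mononuclear cells under phytohemagglutinin A activation, with or without the Notch inhibitor DAPT. Separately, the stem cells were transfected or not with Dner-targeting siRNA. Cytokine secretion into the medium was measured by ELISA, and expression by RT-qPCR.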

[5] = Empagliflozin 4-week crossover study, cardiac PET/CT; type: in vivo, human
[6] = system: isolated diabetic mouse hearts; experiment: Langendorff-perfused db/db hearts, stable isotope analysis
[7] = 24-week empagliflozin appetite trial in overweight/obesity and T2D; type: in vivo, human
rats with CHF = type: in vivo, rat; details: 30 mg/kg PO
[8] = system: patients with T2D and CV disease; experiment: EMPA-REG OUTCOME post hoc analyses; set-up: species or system human; details: in vivo
[9] = ACCORD trial, cardiovascular autonomic neuropathy; type: in vivo, human; details: 95%CI 0.78 - 1.07
[10] = iv bolus of purified MGO in mice, immune cell numbers; type: in vivo, mouse
[11] = system: human retinal endothelial cells (hRECs); experiment: MGO exposure of human retinal endothelial cells; type: cell-based; details: 500μM, 72h
Rev-erbα = Rev-erbα agonist and antagonist in beta cells and human islets; type: cell-based
Procedure, shortened: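 Cells used were rat INS-1E, human EndoC-βH1 and human islets. Rev-erbα was modulated with agonist, antagonist or siRNA knock-down. Stress was glucotoxicity (INS-1E, EndoC-βH1) or cytokines (INS-1E, human islets). Glucose-induced insulin secretion was read by HTRF, apoptosis as cleaved caspase-3, and Rev-erbα protein by western blot.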

neprilysin [12] = target: neprilysin (Mus musculus, UniProt Q61391); experiment: Exogenous glucagon after sacubitril in mice; type: in vivo; details: 0.7 nmol/g; glucagon 96 ng/g; n=10
[13] = Intrajejunal metformin with or without bile exclusion or TCA, T2DM; type: in vivo, human; details: metformin with TCA 4 g supplementation; endogenous bile included
[14] = system: differentiated adipocytes (wild type); experiment: Adipocyte glucose uptake after dexamethasone; type: cell-based, human; details: 0.3 μM/24 h; WT cultures; n=6
[15] = Brain insulin sensitivity by fMRI with intranasal insulin, prediabetes; type: in vivo, human; details: 25 mg qd, 8 weeks
[16] = Empagliflozin 24 weeks in T2DM and HFpEF; type: in vivo, human; details: after 24 weeks; baseline 126
[17] = HFD-induced obese mice, empagliflozin 8 weeks; type: in vivo, mouse; set-up: AUC glucose / AUC insulin: unit not given beside the values
[18] = db/db mice, empagliflozin alone or with linagliptin, 8 weeks; type: in vivo, mouse; details: 10 mg/kg (of each)
Procedure, shortened: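 Male 8-week-old db/db mice (BKS.Cg-Dock7m+/+Leprdb/J) received vehicle, SGLT2 inhibitor 10 mg/kg, or SGLT2 inhibitor plus DPP4 inhibitor (10 mg/kg each) for 8 weeks. Heterozygous db/+ mice served as non-diabetic controls. Plasma glucose, fructosamine, glycated albumin and urinary albumin-to-creatinine ratio were measured at weeks 0 and 8.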

[19] = system: patients with type 2 diabetes; experiment: Network meta-analysis of antidiabetic medications on blood pressure; set-up: species or system human
CAROLINA trial = type: in vivo, human; details: 5 mg; regardless of age group
Piezo1 [20] = target: Piezo1 (Mus musculus, UniProt E2JF22); experiment: In situ pancreas perfusion, insulin secretion
Procedure, shortened: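 Mice were β-cell-specific Piezo1 knockouts (RIP-Cre+Piezo1f/f). Insulin secretion was measured by in situ pancreas perfusion.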

Piezo1 [21] = target: Piezo1 (Homo sapiens, UniProt Q92508); experiment: Ca2+ imaging in human β-cells; type: cell-based
Procedure, shortened: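 Human β-cells loaded for Ca2+ imaging. Amplitude of glucose-induced [Ca2+]i oscillations recorded with and without a Piezo1-inhibiting test compound.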

[22] = 4-week treatment of DIO mice, body weight loss; type: in vivo, mouse; details: s.c., 4 weeks, human equivalent doses
[23] = 1.5 mg once weekly; 95% CI 0.79, 0.99; cited from earlier work
[24] = EVOLVE study, insulin detemir in pregnancy; type: in vivo, human; details: 727 vs 730 women
Procedure, shortened: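 […] in women with pre-existing diabetes comparing the test basal insulin with another basal insulin. The primary endpoint was the number of women completing ≥22 weeks of gestation without major congenital malformations, perinatal death or neonatal death. It was analysed as crude and adjusted risk difference between treatment groups.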

neprilysin [25] = target: neprilysin (Homo sapiens, UniProt P08473); experiment: Mixed meal after single dose sacubitril/valsartan, healthy males; type: in vivo; details: 194 mg sacubitril / 206 mg valsartan single dose
[26] = seven- and ninety-day treatment

Piezo1 (Mus musculus, UniProt E2JF22), sequence (E2JF22 whole entry, the tested form may be a part): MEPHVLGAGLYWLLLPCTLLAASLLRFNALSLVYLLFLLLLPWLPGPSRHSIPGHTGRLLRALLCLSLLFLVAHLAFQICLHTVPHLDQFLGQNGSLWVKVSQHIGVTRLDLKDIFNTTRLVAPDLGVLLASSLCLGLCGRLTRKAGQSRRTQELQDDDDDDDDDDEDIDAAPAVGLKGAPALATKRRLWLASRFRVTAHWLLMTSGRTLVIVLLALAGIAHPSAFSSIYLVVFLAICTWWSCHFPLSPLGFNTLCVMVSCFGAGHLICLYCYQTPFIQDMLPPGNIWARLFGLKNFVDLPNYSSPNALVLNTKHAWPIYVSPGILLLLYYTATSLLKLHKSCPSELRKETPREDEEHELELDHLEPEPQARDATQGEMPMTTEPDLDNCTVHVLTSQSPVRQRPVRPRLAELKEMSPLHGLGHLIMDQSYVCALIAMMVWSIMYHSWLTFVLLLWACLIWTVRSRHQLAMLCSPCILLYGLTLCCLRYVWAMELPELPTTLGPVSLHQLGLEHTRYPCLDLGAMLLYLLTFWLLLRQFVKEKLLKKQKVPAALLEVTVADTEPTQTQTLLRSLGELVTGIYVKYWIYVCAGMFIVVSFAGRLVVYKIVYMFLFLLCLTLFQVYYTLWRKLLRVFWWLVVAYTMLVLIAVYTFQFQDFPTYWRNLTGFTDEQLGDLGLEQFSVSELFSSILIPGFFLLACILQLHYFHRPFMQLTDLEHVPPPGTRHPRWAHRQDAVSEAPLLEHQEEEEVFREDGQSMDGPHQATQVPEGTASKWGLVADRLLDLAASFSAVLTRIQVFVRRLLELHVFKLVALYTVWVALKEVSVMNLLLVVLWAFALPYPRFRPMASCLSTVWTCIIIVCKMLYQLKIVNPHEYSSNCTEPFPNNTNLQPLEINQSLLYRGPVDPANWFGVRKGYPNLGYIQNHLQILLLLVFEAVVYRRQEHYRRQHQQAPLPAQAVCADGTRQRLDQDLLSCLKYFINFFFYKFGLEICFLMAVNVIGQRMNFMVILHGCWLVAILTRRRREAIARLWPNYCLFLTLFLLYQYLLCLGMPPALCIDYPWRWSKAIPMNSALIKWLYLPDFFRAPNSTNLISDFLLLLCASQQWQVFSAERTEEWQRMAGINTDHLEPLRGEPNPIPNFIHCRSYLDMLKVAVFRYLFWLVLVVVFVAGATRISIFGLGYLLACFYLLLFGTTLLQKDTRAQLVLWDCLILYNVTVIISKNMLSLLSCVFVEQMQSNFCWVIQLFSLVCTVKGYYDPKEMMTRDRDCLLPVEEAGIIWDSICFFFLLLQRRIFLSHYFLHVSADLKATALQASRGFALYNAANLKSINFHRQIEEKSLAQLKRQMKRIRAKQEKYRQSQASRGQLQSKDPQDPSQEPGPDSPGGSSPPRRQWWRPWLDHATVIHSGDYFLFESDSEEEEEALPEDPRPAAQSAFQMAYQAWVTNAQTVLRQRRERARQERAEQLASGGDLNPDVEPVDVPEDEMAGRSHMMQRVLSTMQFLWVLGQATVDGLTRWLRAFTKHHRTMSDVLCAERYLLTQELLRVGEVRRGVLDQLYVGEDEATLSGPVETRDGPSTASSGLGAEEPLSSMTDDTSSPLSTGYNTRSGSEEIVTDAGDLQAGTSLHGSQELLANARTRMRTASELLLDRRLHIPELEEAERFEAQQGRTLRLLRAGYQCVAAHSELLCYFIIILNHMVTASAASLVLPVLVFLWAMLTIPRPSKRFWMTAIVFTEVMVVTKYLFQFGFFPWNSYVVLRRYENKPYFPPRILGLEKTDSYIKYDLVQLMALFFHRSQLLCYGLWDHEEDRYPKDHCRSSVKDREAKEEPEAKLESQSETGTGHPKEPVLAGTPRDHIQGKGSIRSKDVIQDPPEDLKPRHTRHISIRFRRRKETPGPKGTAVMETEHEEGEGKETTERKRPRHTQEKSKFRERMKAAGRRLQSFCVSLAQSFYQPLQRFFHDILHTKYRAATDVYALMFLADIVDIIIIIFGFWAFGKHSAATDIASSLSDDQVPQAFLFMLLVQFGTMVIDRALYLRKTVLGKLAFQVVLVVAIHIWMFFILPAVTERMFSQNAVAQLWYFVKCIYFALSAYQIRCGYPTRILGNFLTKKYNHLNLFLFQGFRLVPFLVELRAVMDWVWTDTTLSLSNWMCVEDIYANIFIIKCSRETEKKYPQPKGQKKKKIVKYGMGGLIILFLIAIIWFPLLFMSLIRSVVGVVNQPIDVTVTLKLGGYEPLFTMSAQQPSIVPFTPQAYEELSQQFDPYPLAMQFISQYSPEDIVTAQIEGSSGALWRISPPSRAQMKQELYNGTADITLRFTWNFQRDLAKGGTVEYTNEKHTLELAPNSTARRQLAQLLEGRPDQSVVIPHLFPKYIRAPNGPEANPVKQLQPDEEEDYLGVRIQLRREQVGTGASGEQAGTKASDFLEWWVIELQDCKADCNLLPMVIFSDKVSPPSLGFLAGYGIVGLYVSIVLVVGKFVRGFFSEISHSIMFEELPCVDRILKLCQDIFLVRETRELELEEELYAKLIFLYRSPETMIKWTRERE
neprilysin (Homo sapiens, UniProt P08473), sequence (P08473 whole entry): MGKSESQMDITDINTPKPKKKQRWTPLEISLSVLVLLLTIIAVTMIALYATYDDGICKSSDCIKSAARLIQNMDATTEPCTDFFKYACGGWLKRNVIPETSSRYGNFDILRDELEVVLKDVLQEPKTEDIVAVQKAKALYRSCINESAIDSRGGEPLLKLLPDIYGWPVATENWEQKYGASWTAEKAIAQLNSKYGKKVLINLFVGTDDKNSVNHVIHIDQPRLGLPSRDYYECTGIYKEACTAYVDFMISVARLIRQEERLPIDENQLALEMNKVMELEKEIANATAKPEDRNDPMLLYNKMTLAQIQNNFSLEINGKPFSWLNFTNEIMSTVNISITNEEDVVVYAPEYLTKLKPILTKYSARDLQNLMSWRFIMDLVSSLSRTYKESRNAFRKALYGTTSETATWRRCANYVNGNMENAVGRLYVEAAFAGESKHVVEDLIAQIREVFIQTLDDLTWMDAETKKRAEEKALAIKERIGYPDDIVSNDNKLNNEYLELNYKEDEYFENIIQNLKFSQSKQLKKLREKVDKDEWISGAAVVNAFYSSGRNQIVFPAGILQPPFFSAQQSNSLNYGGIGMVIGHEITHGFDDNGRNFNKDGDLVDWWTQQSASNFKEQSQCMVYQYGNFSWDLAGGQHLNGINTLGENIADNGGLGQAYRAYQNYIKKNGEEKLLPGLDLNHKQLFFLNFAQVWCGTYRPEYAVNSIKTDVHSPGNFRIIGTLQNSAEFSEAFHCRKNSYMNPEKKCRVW
neprilysin (Mus musculus, UniProt Q61391), sequence (Q61391 whole entry): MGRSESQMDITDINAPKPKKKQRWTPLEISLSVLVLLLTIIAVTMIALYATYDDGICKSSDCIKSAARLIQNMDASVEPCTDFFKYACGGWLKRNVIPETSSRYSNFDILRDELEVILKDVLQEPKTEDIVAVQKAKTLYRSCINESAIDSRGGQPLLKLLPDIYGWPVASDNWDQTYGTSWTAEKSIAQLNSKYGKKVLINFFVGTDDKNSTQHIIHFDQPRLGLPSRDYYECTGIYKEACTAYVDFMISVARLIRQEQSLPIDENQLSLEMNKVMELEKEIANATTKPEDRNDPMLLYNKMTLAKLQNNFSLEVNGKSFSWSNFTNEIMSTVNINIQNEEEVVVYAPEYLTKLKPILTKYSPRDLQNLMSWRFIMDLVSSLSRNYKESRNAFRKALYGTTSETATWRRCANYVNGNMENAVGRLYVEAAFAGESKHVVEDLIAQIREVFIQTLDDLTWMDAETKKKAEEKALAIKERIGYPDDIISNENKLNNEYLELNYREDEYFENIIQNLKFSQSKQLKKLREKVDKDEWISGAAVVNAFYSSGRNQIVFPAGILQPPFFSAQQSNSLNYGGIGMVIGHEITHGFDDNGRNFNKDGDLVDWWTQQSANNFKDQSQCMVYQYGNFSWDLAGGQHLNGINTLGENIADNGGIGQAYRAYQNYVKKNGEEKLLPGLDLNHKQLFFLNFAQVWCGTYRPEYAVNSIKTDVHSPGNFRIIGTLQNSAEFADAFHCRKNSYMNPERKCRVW

Molecule: NC(=O)c1ncn([C@@H]2O[C@H](COP(=O)(O)O)[C@@H](O)[C@H]2O)c1N [AICAR, 5-aminoimidazole-4-carboxamide ribonucleotide]
- DMOG-induced abnormalities (HIF, VEGF, ZO-1, vimentin, migration) [1]: fully prevented

Molecule: O=C1NC(=O)/C(=C/c2ccc3c(c2)OC(F)(F)O3)S1 [AS604850]
- reduction of F-actin depolymerisation by GIP stimulation (Arrb2+/+ beta cells): ~ 30%

Molecule: Nc1ncnc2c1ncn2[C@@H]1O[C@H](CO[P@](=O)(O)O[P@](=O)(O)O[P@@](=O)(O)S)[C@@H](O)[C@H]1O [ATPγS]
- glucose uptake (C2C12 murine myotubes): increased glucose uptake

Molecule: O=C(COc1ccc(C(=O)c2ccccc2)cc1)NC1CCN(Cc2ccccc2)CC1 [AdipoRon]
- HFD-induced weight gain (adiponectin receptor): reduced

- beta-hydroxybutyrate levels during infusion ([2]; placebo 0.1 ± 0.6): 2.4 ± 0.6 mM
Molecule: CC(O)CC(=O)O (stereo not drawn) [Beta-hydroxybutyrate, beta-hydroxybutyrate]
- increase in heart rate vs placebo ([2]; n=17): 13.7 ± 1.2 bpm

Molecule: Cc1ccc([C@@H]2O[C@H](CO)[C@@H](O)[C@H](O)[C@H]2O)cc1Cc1ccc(-c2ccc(F)cc2)s1 [CANA, canagliflozin]
- HHF alone HR vs placebo (CREDENCE trial; 95% CI 0.47-0.80): 0.61
- HHF/CV death HR vs placebo (CREDENCE trial; 95% CI 0.57, 0.83, median 2.6 years): 0.69
- reduction of risk of HHF/CV death (CREDENCE trial; overall population): 31%
- participants with >30% decline [3]: 4%

Molecule: CCOc1ccc(Cc2cc([C@@H]3O[C@H](CO)[C@@H](O)[C@H](O)[C@H]3O)ccc2Cl)cc1 [DAPA, dapagliflozin]
- hepatic uptake of fatty acids vs placebo ([4]; 10 mg/day): increased
- plasma NT-proBNP levels [4]: unaffected

Molecule: C[C@H](NC(=O)Cc1cc(F)cc(F)c1)C(=O)N[C@H](C(=O)OC(C)(C)C)c1ccccc1 [DAPT]
- IL-17A secretion (Notch pathway): significantly inhibited

Molecule: CC/C=C\C/C=C\C/C=C\C/C=C\C/C=C\C/C=C\CCC(=O)O [DHA, docosahexaenoic acid]
- DMOG-induced abnormalities (HIF, VEGF, ZO-1, vimentin, migration) [1]: fully prevented

Molecule: OC[C@H]1O[C@@H](c2ccc(Cl)c(Cc3ccc(O[C@H]4CCOC4)cc3)c2)[C@H](O)[C@@H](O)[C@@H]1O [EMPA, empagliflozin]
- myocardial glucose uptake (MGU) ([5]; 18F-FDG PET, placebo 1.4±0.6): 0.6±0.6 μmol/100g/min
- 48-hour mean blood glucose ([5]; four weeks, placebo 9.4 ± 2.2): 8.0 ± 0.9
- reduction of postabsorptive myocardial glucose uptake ([5]; in vivo): 57%
- circulating FFA ([5]; placebo 0.8±3): 1.0 ± 0.4 mmol/L
- FFA esterification rate ([5]; placebo 1.1±0.6): 1.3±0.7 μmol/100g/min
- myocardial FFA oxidation rate ([5]; placebo 8.0±3.1): 7.2±3.1 μmol/100g/min
- total FFA uptake rate ([5]; placebo 9.1±3.2): 8.4±3.6 μmol/100g/min
- myocardial oxygen consumption ([5]; placebo 9.77 ± 1.34): 8.97 ± 1.11 ml/100g/min
- myocardial external energy efficiency ([5]; placebo 27.7±4.5): 29.5±7.3%
- 3-hydroxybutyrate ([5]; placebo 65 ± 8): 130 ± 17 µmol/L
- 24-hour mean arterial pressure ([5]; placebo 92±8): 88±5 mmHg
- 13C labeling of lactate ([6]; 1 μM, 35 min, 13C glucose perfusion, vehicle 58 ± 2): 50 ± 3%
- glucose-6-phosphate content ([6]; 1 μM, 35 min, vehicle 5.2 ± 0.8): 3.3 ± 0.4 AU
- 13C labeling of α-KG ([6]; 13C palmitate perfusion, vehicle 79 ± 1): 86 ± 1%
- circulating PYY vs placebo ([7]; 12-weeks, 3-hour mixed meal tolerance test, P = 0.003): elevated
- circulating GLP-1 vs placebo (GEE) ([7]; overall across follow-up, P = 0.016): higher
- myocardial perfusion (rats with CHF; long-term (90 days)): increased
- exercise capacity (rats with CHF; long-term (90 days), p=0.06): increased
- LV EDP (rats with CHF; [26]): reductions
- LV ESP (rats with CHF; [26]): increases
- patients with insulin dose reduction >10% [8]: 14.0%

Molecule: CC(C)OC(=O)C(C)(C)Oc1ccc(C(=O)c2ccc(Cl)cc2)cc1 [Fenofibrate]
- CAN outcome OR [9]: 0.91

Molecule: CC(=O)C=O [MGO, methylglyoxal]
- increase of circulating neutrophils vs PBS ([10]; 25μg iv bolus, after 10 min): 7 fold
- increase of hepatic neutrophils ([10]; 10 min post injection): 9 fold
- decrease of CD11b expression in the aorta ([10]; after 10 min): 19.9 fold
- macrophage numbers in the liver ([10]; after 72h, control 24.2±6.8): 35.7±6.5 macrophages per microscopic view
- impairment of tube formation capacity [11]: ~ 70%
- impairment of cell migration ([11]; transwell assay): ~ 30%

Molecule: CCOC(=O)C1Cc2ccccc2CN1C(=O)c1ccc(SC)s1 (stereo not shown) [SR8278]
- attenuation of beta-cell apoptosis (Rev-erbα; glucotoxicity or cytokines, antagonist or siRNA): ~ 30%

Molecule: CCOC(=O)N1CCC(CN(Cc2ccc(Cl)cc2)Cc2ccc([N+](=O)[O-])s2)C1 (stereo not shown) [SR9009]
- decrease of glucose-stimulated insulin secretion (Rev-erbα; INS-1E cells and human islets): 70%

- increase of exogenous glucagon levels (iAUC0-60 min) (neprilysin [12]): 1.9 fold
Molecule: CCOC(=O)[C@H](C)C[C@@H](Cc1ccc(-c2ccccc2)cc1)NC(=O)CCC(=O)O [Sacubitril, sacubitril]

Molecule: C[C@H](CCC(=O)NCCS(=O)(=O)O)[C@H]1CC[C@H]2[C@@H]3[C@H](O)C[C@@H]4C[C@H](O)CC[C@]4(C)[C@H]3C[C@H](O)[C@]12C [TCA, taurocholic acid]
- plasma glucose iAUC 0-180 min [13]: 568 ± 38 mmol·min/L

Molecule: C[C@@H]1C[C@H]2[C@@H]3CCC4=CC(=O)C=C[C@]4(C)[C@@]3(F)[C@@H](O)C[C@]2(C)[C@@]1(O)C(=O)CO [dexamethasone]
- reduction of basal and insulin-stimulated glucose uptake [14]: ~ 50%

Molecule: OC[C@H]1O[C@@H](c2ccc(Cl)c(Cc3ccc(O[C@H]4CCOC4)cc3)c2)[C@H](O)[C@@H](O)[C@@H]1O [empagliflozin]
- hypothalamic blood flow response to intranasal insulin [15]: significant insulin-induced decrease
- left ventricular mass index (LVMI) [16]: 111,1 g/m2
- body weight ([17]; 10mg/kg, 8 weeks, HFD 49.5 ± 2.8): 41.2 ± 1.5 g
- fat mass ([17]; HFD 17.6 ± 3.4): 10.7 ± 2.6 g
- AUC insulin ([17]; HFD 9617± 242): 6263 ± 337
- AUC glucose ([17]; HFD 38739± 1750): 27714 ± 1052
- plasma glucose, fructosamine, glycated albumin and UACR [18]: decreased
- systolic blood pressure, empagliflozin vs dapagliflozin ([19]; CI -2.35 to -0.12): -1.24 mmHg
- diastolic blood pressure, mean difference versus placebo ([19]; network meta-analysis): -1.73 mmHg

Molecule: CC#CCn1c(N2CCC[C@@H](N)C2)nc2c1c(=O)n(Cc1nc(C)c3ccccc3n1)c(=O)n2C [linagliptin]
- hypoglycaemia rates vs glimepiride (CAROLINA trial): significantly lower

- increase of insulin secretion (Piezo1 [20]; glucose alone almost 3-fold): ~ 7 fold
Molecule: Clc1cccc(Cl)c1CSc1nnc(-c2cnccn2)s1 [yoda1]

Molecule: GsMTx4
- reduction of insulin release (Piezo1 [20]): > 30%
- reduction of amplitude of glucose-induced [Ca2+]i oscillations (Piezo1 [21]): ~ 80%

Molecule: dulaglutide
- body weight loss vs vehicle [22]: -2.5%
- MACE-3 hazard ratio vs placebo [23]: 0.88

Molecule: insulin detemir [IDet]
- risk of major congenital malformations, perinatal or neonatal deaths vs other basal insulin [24]: not associated with excess risk

- increase of postprandial glucagon levels (iAUC0-240 min) (neprilysin [25]): 2.7 fold
Molecule: sacubitril / valsartan [sacubitril/valsartan]
